# An excerpt weighted towards active compounds, which were near 2.9% of everything screened.
# MC4R antagonist = human MC4R antagonism in cAMP assay. inhibition, % at 6.5 µM. P32245. 360,000 compounds, 0.48% hits. MC4R-expressing cells, MTII-stimulated cAMP, LANCE TR-FRET;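 active = inhibition above its plate's cutoff, the mean of tested wells on that plate plus 3 SD, cut at about 29% in these data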;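 also: 0% = Melanotan II alone and 100% = Melanotan II plus saturating MCL0020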
#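 Material: U2OS-MC4R stable cell line | Reagent: Melanotan II challenge after compound preincubation | Doses: One concentration, 6.5 µM nominal | Incubation: 30-min compound preincubation, 1-h Melanotan II challenge, 1-h detection, room temperature | Signal: TR-FRET cAMP assay | Replicates: One well per compound, no replicates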
# Efflux pump inh = inhibitors of Candida antifungal efflux pumps expressed in yeast; 330,000 compounds, 0.44% hits; inhibition, % at 10 µM; S. cerevisiae Candida pump triplex, Nile Red efflux;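 active = plate passing quality check with inhibition over a set limit, or well fluorescence over plate mean plus 4 SD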;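 also: Nile Red retained in pooled yeast measured as flow cytometry median fluorescence; 0% = buffer negative control and 100% = Enniatin B positive control; higher means more Nile Red kept so more efflux inhibition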
# GalR3 antag = human GalR3 antagonism | O60755 | HEK293 GalR3-CNG cAMP membrane potential fluorescence; galR3 body fused to GalR1 C-terminus | inhibition, % at 3 µM | 360,000 compounds, 0.44% hits | AID 651719;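 active = inhibition above the screen-wide average plus 3 SD, cut at about 13% in these data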;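 also: forskolin and galanin both at EC90 stimulate the cells; cAMP rise reported by CNG channel membrane potential dye signal; 0% = forskolin plus galanin with DMSO and 100% = forskolin alone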
# Target sequence (O60755 1-299 limits assumed): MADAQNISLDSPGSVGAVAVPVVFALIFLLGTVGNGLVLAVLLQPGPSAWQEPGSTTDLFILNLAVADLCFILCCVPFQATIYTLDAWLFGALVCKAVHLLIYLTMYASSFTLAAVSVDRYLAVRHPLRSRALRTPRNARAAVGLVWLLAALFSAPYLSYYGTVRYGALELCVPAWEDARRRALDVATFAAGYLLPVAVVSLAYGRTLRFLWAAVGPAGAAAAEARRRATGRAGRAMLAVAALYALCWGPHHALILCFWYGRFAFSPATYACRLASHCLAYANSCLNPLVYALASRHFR
# Calb FLC = C. albicans growth modulation with fluconazole | C. albicans CaCi-2 + fluconazole, Alamar Blue growth, 48 h | growth inhibition, % (test concentration not listed) | 300,000 compounds, 0.57% hits | AID 1979;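 active = growth inhibition above about 58% in most replicates, limit read from the data, passing the limit was not always enough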;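 also: all wells also contain fluconazole at 8 µg/ml as a sub-toxic cotreatment; 0% = median of DMSO wells and 100% = median of geldanamycin control wells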
# MC4R ag barr = activates human MC4R beta-arrestin recruitment; P32245; U2OS MC4R beta-arrestin complementation, luminescence; percent of melanotan II response, DMSO zero; activation, % at 8.9 µM; 360,000 compounds, 0.98% hits;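 active = activation above a per-plate cutoff, the mean activation of sample wells on that plate plus 3 SD, cut at about 8% in these data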
# H9c2 TAG inh = reduces triacylglycerol accumulation in H9c2 cells | inhibition, % at 12.5 µM | 230,000 compounds, 0.66% hits | Nile Red lipid (TAG) fluorescence; cells loaded with 200 µM oleic acid | AID 651582;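 active = pattern-corrected inhibition of lipid staining of at least 50% with the nuclear-stain viability signal not falling by more than 50%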;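 also: 0% = DMSO wells and 100% = triacsin C control wells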
# U2OS cAMP counter = U2OS forskolin cAMP inhibition counter-screen | shares compounds with MC4R antagonist | AID 602193 | parental U2OS, LANCE TR-FRET | 1,600 compounds, 26% hits | inhibition, % at 6.5 µM;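 active = mean inhibition over triplicates above the low-control well mean plus 3 SD, set per campaign, cut at about 13% in these data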;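 also: signal is single emission at 671 nm which falls as cellular cAMP rises; 0% = forskolin-stimulated wells and 100% = buffer without forskolin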
# MC4R cAMP antag = human MC4R cAMP antagonism confirmation. inhibition, % at 6.5 µM. shares compounds with MC4R antagonist. MC4R-expressing cells, MTII-stimulated cAMP, TR-FRET. 1,600 compounds, 27% hits; in the data active = inhibition above about 29%;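 also: 0% = agonist stimulated wells alone and 100% = agonist stimulated wells plus saturating reference antagonist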
# Starred values were filed as active, the others as inactive; ? = inconclusive; . = no result given.
SMILES,MC4R antagonist,Efflux pump inh,GalR3 antag,Calb FLC,MC4R ag barr,H9c2 TAG inh,U2OS cAMP counter,MC4R cAMP antag
COC(=O)c1ccc2c(=O)[nH]c(COC(=O)c3c(-c4ccccc4Cl)noc3C)nc2c1,29*,0,-4,-5,2,10,-1,5
O=C(NCc1ccccc1Cl)c1csc(COCCO)n1,10,.,-6,.,0,7,.,.
O=C(COC(=O)CNS(=O)(=O)c1cccc(Br)c1)Nc1ccccc1Sc1ccccc1,29*,0,-3,-2,5,.,6,18
Cc1ccc(F)c(NC(=O)c2cncn2-c2ccccc2)c1,30*,0,-10,0,-1,.,0,-9
CC(=O)Oc1ccc(CN2C(=O)C(CCc3ccccc3)ON=C2c2cnccn2)cc1 (configuration not stated),29*,.,-1,.,0,9,6,13
Cc1c(Cc2ccccc2)[n+](=O)c2ccccc2n1[O-],1,.,-8,.,-1,-4,.,.
CC(C)=CC(=O)N1CCC(n2nccc2NC(=O)CCc2ccccc2)CC1,35*,0,-9,1,3,.,4,6
CSc1nc(-c2cccs2)c(C#N)c(=O)[nH]1,45*,0,-6,5,-1,6,43*,85*
CC1C(=O)N(Cc2cn(CCC3OCCCO3)nn2)CCS(=O)(=O)N1Cc1ccc(-c2ccncc2)cc1 (configuration not stated),11,.,-5,.,1,4,.,.
CC1CCC/C(=N\NC(=O)Nc2ccccc2)C1 (configuration not stated),23,1,-1,-7,-1,.,.,.
COc1ccc(Cl)cc1NC(=O)c1ccccc1C,4,0,3,-8,-1,.,.,.
Cc1coc2c(C)c3oc(=O)cc(-c4ccccc4)c3cc12,11,0,-3,-4,2,2,.,.
CCOc1cc(/C=C2\SC(=Nc3ccc(F)cc3)N(c3ccc(F)cc3)C2=O)ccc1OCC(=O)O,.,0,.,?,.,.,.,.
O=S(=O)(NCC1CCCO1)c1cc(Cl)ccc1Br (configuration not stated),1,0,-8,-31,0,.,.,.
CC(C)c1nnc(NC(=O)c2nc(S(=O)(=O)Cc3ccc(F)cc3)ncc2Cl)s1,56*,0,-9,-4,-3,.,16*,39*
COCC(C)NC(=O)c1cc(OC)cc(OC)c1 (configuration not stated),36*,0,-3,-7,0,2,1,5
CCCCn1nnnc1C(c1cc2ccccc2o1)N(Cc1ccccc1)Cc1ccccc1 (configuration not stated),.,.,-6,.,.,.,.,.
CS(=O)(=O)c1ccccc1C(=O)Nc1ccc(-c2nc3ccccc3[nH]2)cc1,-1,0,-9,-3,-2,.,.,.
CCOC(=O)c1cc(-c2ccccc2)sc1NC(=O)COC(=O)c1ccc(Cl)c(S(N)(=O)=O)c1,29*,0,.,-2,2,30,3,7
Brc1ccc(-c2nnc3sc(CNC4CCCC4)cn23)cc1,32*,0,.,-1,0,-1,17*,33*
Cc1ccc(S(=O)(=O)N[C@@H](C)CO)cc1,.,.,-7,.,.,.,.,.
Cc1ccc(CS(=O)(=O)c2ncc(Cl)c(C(=O)Nc3nnc(C(C)C)s3)n2)cc1,51*,0,-1,-4,-1,.,24*,41*
COCCNC(=S)N1CCc2cc(OC)c(OC)cc2C1COc1cc(C)cc(C)c1 (configuration not stated),29*,0,-2,17,1,.,-5,12

# Screening data deposited in PubChem by several laboratories.
